≈ marks a conversion by molar mass, not a printed value.
Legend:
[1] = target: Histone deacetylase 1 (Homo sapiens, UniProt Q13547); test: Inhibition of human HDAC1 expressed in Hi5 cells; parameters: species or system BTI-TN-5B1-4
Method in brief: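 C-terminally FLAG-tagged HDAC1 purified on anti-FLAG M2 agarose. Development 30 min at ambient temperature, fluorescence read at ex 360/em 465 nm. IC50 taken from dose–response curves.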

[2] = tested on: HCT-116; test: Antiproliferative activity against human HCT116 cells after 72 hrs; assay type: functional, cell-based; conditions: HCT-116, 72 h
Method in brief: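 HCT116 cells seeded at 1 × 10³ cells/well and left to adhere overnight, then exposed to inhibitors for 72 h. MTS tetrazolium dye added and incubated a further 3 h, with absorbance read at 490 nm.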

[3] = target: Voltage-gated inwardly rectifying potassium channel KCNH2 (Homo sapiens, UniProt Q12809); test: Inhibition of human ERG channel
[4] = Solubility at pH 7.4; assay type: physicochemical; conditions: buffer
[5] = Lipophilicity, log D at pH 7.4; assay type: physicochemical; conditions: buffer
[6] = Half life in rat at 63.6 umol/kg, po; assay type: ADME, organism-based; conditions: in vivo
[7] = Half life in rat at 56.7 umol/kg, po; assay type: ADME, organism-based; conditions: in vivo
[8] = Clearance in rat at 2.5 umol/kg, iv; assay type: ADME, organism-based; conditions: in vivo
[9] = Half life in rat at 2.5 umol/kg, iv; assay type: ADME, organism-based; conditions: in vivo
[10] = Volume of distribution at steady state in rat at 2.5 umol/kg, iv; assay type: ADME, organism-based; conditions: in vivo, read-out: Vdss
[11] = Clearance in rat at 5 umol/kg, iv; assay type: ADME, organism-based; conditions: in vivo
[12] = Volume of distribution at steady state in rat at 5 umol/kg, iv; assay type: ADME, organism-based; conditions: in vivo, read-out: Vdss
[13] = Half life in rat at 56.4 umol/kg, po; assay type: ADME, organism-based; conditions: in vivo
[14] = Half life in rat at 55 umol/kg, po; assay type: ADME, organism-based; conditions: in vivo
[15] = Half life in rat at 67.1 umol/kg, po; assay type: ADME, organism-based; conditions: in vivo
[16] = Half life in rat at 5 umol/kg, iv; assay type: ADME, organism-based; conditions: in vivo
[17] = Half life in rat at 55.6 umol/kg, po; assay type: ADME, organism-based; conditions: in vivo
[18] = Half life in rat at 10 umol/kg, po; assay type: ADME, organism-based; conditions: in vivo
[19] = Half life in rat at 65.2 umol/kg, po; assay type: ADME, organism-based; conditions: in vivo
[20] = Half life in mouse at 65.2 umol/kg, po; assay type: ADME, organism-based; conditions: in vivo
[21] = Clearance in Beagle dog at 0.8 umol/kg, iv; assay type: ADME, organism-based, Canis lupus familiaris; conditions: in vivo
[22] = Volume of distribution at steady state in Beagle dog at 0.8 umol/kg, iv; assay type: ADME, organism-based, Canis lupus familiaris; conditions: in vivo, read-out: Vdss
[23] = Half life in Beagle dog at 0.8 umol/kg, iv; assay type: ADME, organism-based, Canis lupus familiaris; conditions: in vivo
[24] = Half life in Beagle dog at 3 umol/kg, po; assay type: ADME, organism-based, Canis lupus familiaris; conditions: in vivo
[25] = Bioavailability in Beagle dog at 3 umol/kg, po; assay type: ADME, organism-based, Canis lupus familiaris; conditions: in vivo
[26] = tested on: Plasma; test: Fraction unbound to rat plasma protein in mouse; assay type: ADME, cell-free
[27] = tested on: Plasma; test: Fraction unbound to rat plasma protein in rat; assay type: ADME, cell-free
[28] = tested on: Plasma; test: Fraction unbound to […]; assay type: ADME, cell-free, Canis lupus familiaris

Sequence of Histone deacetylase 1 (Q13547 whole entry): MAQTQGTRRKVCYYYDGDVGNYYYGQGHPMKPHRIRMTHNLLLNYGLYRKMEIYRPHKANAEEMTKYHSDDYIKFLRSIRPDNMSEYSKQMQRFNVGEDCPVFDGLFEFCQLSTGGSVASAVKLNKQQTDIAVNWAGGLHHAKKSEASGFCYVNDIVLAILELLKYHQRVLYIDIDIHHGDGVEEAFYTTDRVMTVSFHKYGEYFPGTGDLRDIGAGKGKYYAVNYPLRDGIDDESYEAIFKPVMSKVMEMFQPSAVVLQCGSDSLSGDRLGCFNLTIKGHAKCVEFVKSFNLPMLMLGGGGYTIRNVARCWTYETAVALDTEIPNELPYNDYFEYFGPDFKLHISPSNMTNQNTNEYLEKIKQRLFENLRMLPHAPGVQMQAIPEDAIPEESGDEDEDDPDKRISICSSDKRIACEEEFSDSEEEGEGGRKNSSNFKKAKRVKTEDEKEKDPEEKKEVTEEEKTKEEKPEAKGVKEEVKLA
Sequence of Voltage-gated inwardly rectifying potassium channel KCNH2 (Q12809 whole entry): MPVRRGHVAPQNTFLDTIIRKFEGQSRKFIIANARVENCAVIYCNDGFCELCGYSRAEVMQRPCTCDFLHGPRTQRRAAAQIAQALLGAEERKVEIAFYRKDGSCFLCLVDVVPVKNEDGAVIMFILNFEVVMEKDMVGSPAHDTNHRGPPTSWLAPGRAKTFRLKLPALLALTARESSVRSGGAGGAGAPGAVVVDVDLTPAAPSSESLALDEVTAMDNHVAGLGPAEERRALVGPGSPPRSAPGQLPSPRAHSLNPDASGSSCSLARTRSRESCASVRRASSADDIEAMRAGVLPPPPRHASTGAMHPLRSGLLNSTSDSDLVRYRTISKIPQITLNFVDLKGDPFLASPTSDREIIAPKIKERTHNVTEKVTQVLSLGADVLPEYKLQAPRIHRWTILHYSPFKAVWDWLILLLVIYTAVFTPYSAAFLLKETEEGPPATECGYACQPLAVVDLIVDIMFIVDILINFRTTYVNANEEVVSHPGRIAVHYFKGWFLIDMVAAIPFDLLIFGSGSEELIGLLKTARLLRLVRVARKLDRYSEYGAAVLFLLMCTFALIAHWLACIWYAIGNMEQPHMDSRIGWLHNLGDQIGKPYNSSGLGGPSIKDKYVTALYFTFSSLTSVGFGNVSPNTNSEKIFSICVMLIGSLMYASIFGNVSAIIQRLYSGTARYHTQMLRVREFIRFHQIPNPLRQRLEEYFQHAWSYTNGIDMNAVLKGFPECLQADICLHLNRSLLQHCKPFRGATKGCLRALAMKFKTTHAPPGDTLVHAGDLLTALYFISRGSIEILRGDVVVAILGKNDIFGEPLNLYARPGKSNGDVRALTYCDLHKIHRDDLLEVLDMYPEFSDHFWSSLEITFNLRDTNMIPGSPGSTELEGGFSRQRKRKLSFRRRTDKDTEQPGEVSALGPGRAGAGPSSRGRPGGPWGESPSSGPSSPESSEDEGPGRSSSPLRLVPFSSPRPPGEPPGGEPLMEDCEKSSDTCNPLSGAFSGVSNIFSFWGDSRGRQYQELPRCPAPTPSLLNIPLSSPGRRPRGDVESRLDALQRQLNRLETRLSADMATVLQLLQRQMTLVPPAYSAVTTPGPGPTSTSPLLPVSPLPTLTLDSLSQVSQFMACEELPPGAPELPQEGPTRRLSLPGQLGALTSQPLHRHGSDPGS

SMILES | IC50 [1] [nM] | IC50 [2] [nM] | solubility [4] [µM] | logD [5] | clearance [11] [mL/min/kg] | Vd [12] [L/kg] | IC50 [3] [nM] | other results
CCN1CCN(Cc2cnc(-c3ccc(C(=O)Nc4ccccc4N)cc3)c(C)c2)CC1 | 18.6 | 229 | > 2350 | 1.2 | – | – | > 25100 | –
N#Cc1cccnc1-c1ccc(C(=O)Nc2ccccc2N)cc1 | 12.3 | 288 | 35 (≈ 11 µg/mL) | 1.58 | 56.1 | 1 | > 31600 | –
CC(C)N1CCN(Cc2cnc(-c3ccc(C(=O)Nc4ccccc4N)cc3)c(Cl)c2)CC1 | 13.2 | 309 | > 1490 | 1.68 | – | – | 7080 | –
Cc1cc(CN2CCC2)cnc1-c1ccc(C(=O)Nc2ccccc2N)cc1 | 21.4 | 309 | 2240 (≈ 834 µg/mL) | 1.18 | 30.2 | 6.9 | – | half-life [15]: 5.5 h; half-life [16]: 3 h
CCN1CCN(Cc2cnc(-c3ccc(C(=O)Nc4ccccc4N)cc3)c(Cl)c2)CC1 | 16.2 | 339 | – | 1.81 | – | – | 8320 | half-life [17]: 4.4 h
Nc1ccccc1NC(=O)c1ccc(-c2ncc(CN3CCC3)cc2F)cc1 | 50.1 | 372 | 841 (≈ 317 µg/mL) | 1.69 | 34 | 6.3 | > 25100 | half-life [18]: 5.4 h; half-life [16]: 3.6 h

The remaining molecules from weak to strong by IC50 [2], led by results:

IC50 [1] [nM] | IC50 [2] [nM] | solubility [4] [µM] | logD [5] | clearance [11] [mL/min/kg] | Vd [12] [L/kg] | SMILES | IC50 [3] [nM] | other results
33.1 | 646 | > 2160 | 1.6 | – | – | CC(C)N1CCN(Cc2cnc(-c3ccc(C(=O)Nc4ccccc4N)cc3)c(F)c2)CC1 | > 31600 | –
38 | 437 | > 2420 | – | – | – | CCN1CCN(Cc2cnc(-c3ccc(C(=O)Nc4ccccc4N)cc3)c(F)c2)CC1 | > 31600 | –
18.6 | 302 | 1340 (≈ 526 µg/mL) | – | – | – | Nc1ccccc1NC(=O)c1ccc(-c2ncc(CN3CCC3)cc2Cl)cc1 | 22400 | half-life [6]: 5.2 h
– | 240 | > 2620 | 1.44 | – | – | Cc1cc(CN2CCN(C(C)C)CC2)cnc1-c1ccc(C(=O)Nc2ccccc2N)cc1 | – | half-life [13]: 3.4 h
10.5 | 141 | 1380 (≈ 630 µg/mL) | 1.28 | – | – | CC(C)N1CCN(Cc2cnc(-c3ccc(C(=O)Nc4ccccc4N)cc3)c(C#N)c2)CC1 | 19100 | half-life [14]: 4.3 h; clearance [8]: 44 mL/min/kg; half-life [9]: 2 h; Vd [10]: 5.1 L/kg
9.77 | 138 | > 1940 | 1.14 | – | – | CCN1CCN(Cc2cnc(-c3ccc(C(=O)Nc4ccccc4N)cc3)c(C#N)c2)CC1 | > 25100 | half-life [7]: 3.2 h; clearance [8]: 47.5 mL/min/kg; half-life [9]: 1.1 h; Vd [10]: 3.6 L/kg
9.77 | 138 | 746 (≈ 286 µg/mL) | 1.22 | 19.6 | 5.4 | N#Cc1cc(CN2CCC2)cnc1-c1ccc(C(=O)Nc2ccccc2N)cc1 | > 25100 | half-life [19]: 5.5 h; half-life [20]: 3 h; clearance [21]: 30 mL/min/kg; Vd [22]: 2.32 L/kg; half-life [23]: 1.9 h; half-life [24]: 2.1 h; bioavailability [25]: 13%; fu [26]: 54%; fu [27]: 53%; fu [28]: 48%; half-life [16]: 3.8 h
